Compound activity deposited in PubChem BioAssay by several laboratories.
CRFBP-R2 agonist: agonists of CRF-BP/CRF-R2 complex, primary screen, cell-based, HEK293, calcium dye fluorescence, uHTS | calcium dye fluorescence (FLIPR); percent of saturating CRF peptide response | 350,000 compounds, 0.46% hits | activation, % at 13.2 µM | CRF-binding protein / CRF receptor 2 complex (human);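 active = activation of at least 50%, plus an integration ratio under a set limit after plate pattern correction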;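 note: plate controls were neutral control wells without compound for no effect and CRF at EC100 for full effect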
DDE Tn6 FP inh: inhibitors of Tn6 peptide binding to fibrin DD(E), primary screen, biochemical, fluorescence polarization, human fibrin, Tn6 probe; Fibrinogen beta chain (Homo sapiens), P02675; Fibrin DD(E) TRITC-Tn6 fluorescence polarization displacement; inhibition, % at 8.3 µM; 370,000 compounds, 0.21% hits;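 active = inhibition above a per-campaign cutoff: mean of compounds within control limits plus 3 SD, cut at about 15% in these data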;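 note: 0% = median of all compound wells on the plate and 100% = blocking peptide control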
Target sequence (P02675 whole entry, looked up): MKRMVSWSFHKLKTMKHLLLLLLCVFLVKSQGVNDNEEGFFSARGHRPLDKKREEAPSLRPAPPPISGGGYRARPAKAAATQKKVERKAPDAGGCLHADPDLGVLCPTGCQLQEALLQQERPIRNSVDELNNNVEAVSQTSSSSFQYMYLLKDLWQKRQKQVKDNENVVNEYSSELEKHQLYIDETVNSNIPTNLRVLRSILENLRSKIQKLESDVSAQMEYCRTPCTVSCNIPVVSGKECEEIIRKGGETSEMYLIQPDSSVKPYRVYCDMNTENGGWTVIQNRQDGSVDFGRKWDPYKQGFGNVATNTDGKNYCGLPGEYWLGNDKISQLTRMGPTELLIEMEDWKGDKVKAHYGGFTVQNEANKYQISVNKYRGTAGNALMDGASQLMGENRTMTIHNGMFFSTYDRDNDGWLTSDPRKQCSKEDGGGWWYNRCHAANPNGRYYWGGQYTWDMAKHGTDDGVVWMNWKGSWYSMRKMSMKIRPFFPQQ
DDE Tn7 FP inh: inhibitors of Tn7 peptide binding to fibrin DD(E), primary screen, biochemical, fluorescence polarization, human fibrin, Tn7 probe; Fibrinogen beta chain (Homo sapiens), P02675; FP displacement of FITC-Tn7 peptide from fibrin DD(E); 0% = median of compound wells per plate; inhibition, % at 8.3 µM; 370,000 compounds, 0.13% hits; AID 720508, 2013;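 active = inhibition above the mean of compounds falling within the control limits plus 3 SD of them, cut at about 14% in these data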;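 note: 0% = plate median of compound wells and 100% = 10 µM Aha-Tn7 peptide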
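assay system = human clot-derived fibrin DD(E) complex | quantity = Fibrin-DD(E) at 2 µM final | timing = 10 min preincubation, 3 h with tracer, room temperature | signal = fluorescence polarization | measure = percent inhibition | benchmarks = high control wells with 10 µM unlabelled Aha-Tn7 peptide (full inhibition) | replicates = singlicate testing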
CRFR2-BP antag: antagonists of CRF-BP/CRF-R2 complex, primary screen, cell-based, HEK293, calcium dye fluorescence, uHTS; 350,000 compounds, 0.59% hits; CRF-induced calcium fluorescence; inhibition, % at 11.8 µM;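 active = inhibition of the ligand-induced calcium signal above about 50% at the single tested concentration, limit read from the data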
An asterisk follows results filed as active; . = no result shown. A selection: hits, their analogues and other compounds. The true share with any hit is near 1.2%.

SMILES | CRFBP-R2 agonist | DDE Tn6 FP inh | DDE Tn7 FP inh | CRFR2-BP antag
CCc1cccc(CC)c1N1C(=O)C2=C(SCCCS2)C1=O | 137* | 10 | 3 | -127
Cn1c(O)c(N=NC(=O)c2ccccc2O)c2ccccc21 | -2 | 6 | 7 | -10
COc1ccc(/C(O)=C2/C(=O)C(=O)N(CCN(C)C)C2c2cccnc2)cc1C (stereo not drawn) | 94* | 3 | 3 | 5
CC(=O)NC(Cc1ccc(C)cc1)C(=O)NC1CCN(c2ncccc2[N+](=O)[O-])CC1 (stereo not drawn) | -3 | 11 | 3 | 60*
O=S1(=O)c2c(cccc2N2CCSCC2)Oc2ccccc2CN1Cc1cn(Cc2cccc(C(F)(F)F)c2)nn1 | . | -10 | -1 | .
COc1ccccc1NC(=O)c1ccccc1Nc1ccccc1 | 2 | -8 | 3 | 5
COc1ccc(Cn2cc(COC(=O)Nc3ccc(F)cc3)nn2)cc1 | . | 4 | 8 | .
CCN(CC)c1ccc(/C=C(\C#N)C(=O)c2ccc(Br)cc2)cc1 | 301* | -5 | -12 | -329
COc1ccc(C(=O)OCCN(C)C2CN(Cc3cn(Cc4cccc(F)c4)nn3)S(=O)(=O)C2)cc1OC (stereo not drawn) | . | 6 | 1 | .
COC(=O)c1ccc(CN2C(=O)C(C)N(C(=O)c3c(F)cccc3F)c3ccccc32)cc1 (stereo not drawn) | -1 | -2 | 6 | 58*
COc1ccc(Cl)cc1NC(=O)c1ccoc1C | -2 | -2 | 0 | 80*
c1nc(NCC2CCCCO2)c2cc(-c3ccc4c(c3)OCO4)ccc2n1 (stereo not drawn) | . | -14 | -1 | .
C[C@@H]1CN([C@H](C)CO)C(=O)c2cc(NC(=O)Nc3ccc(C(F)(F)F)cc3)ccc2O[C@H]1CN(C)S(=O)(=O)c1ccc(Cl)cc1 | 2 | 44* | 0 | -3
COc1cccc(C(O)c2nc(-c3cncnc3)cs2)c1 (stereo not drawn) | . | -4 | 2 | .
COC(=O)/C=c1/s/c(=C(\C#N)C(=O)NCc2ccco2)n(-c2ccccc2)c1=O | 7 | -9 | -4 | 78*
CC1CCN(C(=O)CCC(=O)Nc2nnc(C(F)(F)F)s2)CC1 | 0 | . | . | -6
CCN(CC)c1ccc(/C=C2\C(=O)c3ccc(C(=O)O)cc3C2=O)cc1 | 248* | -4 | -2 | -243
C1=C[C@H]2CCCN3CC[C@@H]([C@@H]2[C@]32CO2)[C@H]1CCOCc1ccccc1 | . | 4 | 2 | .
Nc1nc(-c2ccc3c(c2)OCCO3)cs1 | 6 | -4 | -2 | 76*
Cc1ccc([N+](=O)[O-])cc1N=Nc1c(-c2ccc([N+](=O)[O-])cc2)[nH]n(C(N)=S)c1=O | 51* | . | . | 112*
Cc1cccc(CSC(Nc2ccc(F)cc2)=C(C#N)C#N)c1 | 73* | -5 | -2 | 67*
CCCC(=O)N1CCc2cc(-c3nc(N)sc3C)ccc21 | -2 | 4 | 2 | 51*
Cc1ccc(-c2c(C(=O)NC3CCCC3)oc(=O)c3ccccc23)cc1 | . | -7 | -4 | .
CC(C)Sc1snnc1-c1ccccc1 | -1 | 8 | -3 | 54*
COC(=O)C1CN(Cc2ccc(OC)cc2)CCS(=O)(=O)N1Cc1cn(Cc2ccc(C)cc2)nn1 (stereo not drawn) | . | -4 | 0 | .
SMILES | CRFBP-R2 agonist | DDE Tn6 FP inh | DDE Tn7 FP inh | CRFR2-BP antag
Oc1ccccc1C=NCCN1CCN(CCN=Cc2ccccc2O)C1c1ccccc1O (stereo not drawn) | -5 | 2 | -1 | 66*
CCc1nc2ccc(C(=O)NCCC(C)C)cn2c1N(CC)CCN(C)C | . | -5 | 2 | .
CC(C)N1CCc2c(sc(NC(=O)c3ccco3)c2C(N)=O)C1 | 27 | -1 | -1 | 5
Cn1nc([N+](=O)[O-])nc1Oc1ccc(C(C)(C)C)cc1 | -3 | 5 | 6 | 76*
Clc1ccc(N=c2ssnc2Cl)cc1 | 67* | 6 | 0 | 43
COc1ccc(O)c(C(=O)c2cc(C#N)c(=O)n(-c3c(C)n(C)n(-c4ccccc4)c3=O)c2)c1 | 86* | 7 | 0 | -5
COC(=O)[C@]12C[C@H](CC(=O)N3CCN(C(=O)c4ccco4)CC3)C(=O)N(Cc3ccco3)C1=C[C@H](C(C)(C)C)O[C@@H]2C | . | 4 | -4 | .
C[C@@H](CO)N(Cc1cn(Cc2ccccc2)nn1)S(=O)(=O)c1ccc(F)cc1Br | . | -6 | -6 | .
Oc1[nH]c2ccccc2c1N=Nc1ccccc1 | 10 | -5 | 1 | 2
COc1cc(/C=C2\SC(=S)N(NS(=O)(=O)c3ccc(C)cc3)C2=O)cc(OC)c1OC | 1 | -7 | -4 | 55*
O=C(CSc1ncc(-c2ccccc2)n1C1CCCC1)N1CCc2ccccc21 | 102* | 1 | 9 | -124
COc1cc(/C=C2\SC(=S)N(NS(=O)(=O)c3ccc(C)cc3)C2=O)ccc1O | 59* | -27 | -19 | -34
Cc1cc(/C=C2/C(=N)N3C(=NC2=O)SN=C3S(C)(=O)=O)c(C)n1-c1ccc(F)cc1 | 3 | -8 | -1 | 25
COc1ccc2nc(N3C(=O)C(O)=C(C(=O)c4ccco4)C3c3ccc(OC)c(OC)c3)sc2c1 (stereo not drawn) | 0 | -1 | 3 | 45
O=C(O)c1cnc(-c2ccccc2)nc1Sc1ccc(Cl)cc1Cl | -3 | 0 | 1 | 97*
COc1cc(/C=C2/C(=O)ON=C2c2ccccc2)ccc1O | 4 | -1 | 6 | 56*
CCOC(=O)CN1C(=O)S/C(=C/C=C/c2ccc(N(C)C)cc2)C1=O | 90* | -5 | 0 | -127
[O-][n+]1c(/C=C/c2ccccc2)ccc2ccccc21 | -1 | 4 | -1 | 15
CCCN1C(=O)/C(=C/C=C2\N(CC)c3ccccc3C2(C)C)SC1=S | 169* | -6 | -1 | -212
Cc1cc(C(F)(F)F)c(C#N)c(SCC(=O)Nc2nc3ccccc3s2)n1 | 80* | -5 | -1 | -164
COc1ccc(Cc2nc(-c3ccc(Cl)cc3)no2)cc1 | -1 | 2 | -9 | 50*
CC(C)COc1ccc(CNC(=S)Nc2ccccc2)cc1Cl | 4 | 9 | 5 | 107*
CCOc1ccc(/C=N/NC(=O)C(C)N(c2ccc(OC)cc2)S(C)(=O)=O)cc1OCC (stereo not drawn) | 0 | 0 | 11 | 55*
CC1(C)CC(=O)C2=C(C1)N(Cc1ccco1)C(=O)C2(O)C(F)(F)F (stereo not drawn) | -1 | -8 | 2 | 94*
Cc1ccc(C)c(Cn2nc(-c3ccccc3)ccc2=O)c1 | -1 | -4 | 0 | -5
SMILES | CRFBP-R2 agonist | DDE Tn6 FP inh | DDE Tn7 FP inh | CRFR2-BP antag
Cn1c(=O)c2[nH]c(SCC(=O)N3CCN(c4cccc(C(F)(F)F)c4)CC3)nc2n(C)c1=O | . | 13 | 5 | .
Nc1nnnn1/N=C/c1cc(Cl)cc(Cl)c1O | 138* | 2 | -2 | -108
c1ccc(CNC2CCC23CCC(c2ccccc2)CC3)cc1 (stereo not drawn) | . | -6 | 5 | .
CCOC(=O)C1=C(CSc2nc(-c3ccccc3)ccc2C#N)OC(N)=C(C#N)C1c1ccc(OC)cc1 (stereo not drawn) | 50* | 0 | -5 | -88
Cc1ccc(C(=O)NC2CC3CCC(C2)N3Cc2ccco2)cc1 (stereo not drawn) | 0 | -3 | 9 | 17
Cc1ccc(S(=O)(=O)CCC(=O)Nc2cc(Cl)ccc2-n2cncn2)cc1 | 0 | 7 | -1 | 50*
